Data set [1] concerns Mus musculus. The data set is described as follows: Antagonistic activity against amphetamine-induced Hypermobility in mice, by administering perorally at a dose of 10 mg/kg. In kind it is functional. Conditions: route oral. Summed up: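 Male mice in groups of five, fasted overnight, given oral drug in arabic gum suspension (10 mL/kg) 1 or 5 h ahead. Amphetamine 4 mg/kg ip given 30 min after drug. Ten minutes later locomotion is recorded for 15 min in a photocell actophotometer. ED50 is 50% reduction versus control hypermotility, by probit analysis. Parenthetical entries give the maximal dose and percent activity.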

Data set [2] in a line: Lethal dose in mice (LD50) following i.p. dosing. The class given is toxicity, organism-based. Conditions: mouse, in vivo, ip. Summed up:
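Acute toxicity tested in mice by the intraperitoneal route. LD50 is the dose killing 50% of treated mice, computed by Finney probit analysis; values are approximate.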

Data set [3] concerns Rattus norvegicus. As to the kind of experiment: Activity to evoke catalepsy in rats, by administering perorally at a dose of 20 mg/kg. In kind it is functional. Conditions: route oral, read-out: Inhibition. Summed up:
(§1)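 Rats fasted overnight and given oral doses in arabic gum suspension (10 mL/kg), 1 h before screening or 1 and 5 h before profile testing. Forelegs placed on a horizontal bar 7 cm high, three times at 5-min intervals. Immobility of at least 15 s counts as catalepsy. ED50 is the dose giving catalepsy in 50% of rats, by probit analysis. Parenthetical entries give the maximal dose and percent activity.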

The test system of data set [4] is Mus musculus. As to the kind of experiment: Inhibition of spontaneous motor activity in mice, by administering perorally at a dose of 10 mg/kg. In kind it is functional. Conditions: route oral. Put shortly:
(§2)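 Mice in groups of five were dosed orally with gum arabic suspensions at 10 mL/kg after an overnight fast, with a vehicle control group. Locomotion was counted for 10 min in a photocell activity cage, in at least two groups per dose. ED50, by probit analysis, is the dose giving 50% inhibition against controls.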

For data set [5], the system named is Rattus norvegicus. As to the kind of experiment: Antagonistic activity against apomorphine-induced stereotypy in rats, by administering perorally at a dose of 20 mg/kg. The class given is functional. The conditions noted are these: route oral. Summed up: (§3)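 Male rats fasted overnight and given oral doses in arabic gum suspension (10 mL/kg) 1 h, or 1 and 5 h, before challenge. Apomorphine 3 mg/kg iv, with stereotypy observed 20 min later. ED50 is the dose inhibiting stereotypy in 50% of rats, per Janssen's method. Parenthetical entries give the maximal dose and percent activity.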

The subject of data set [6] is Rattus norvegicus. As to the kind of experiment: Antagonistic activity against apomorphine-induced stereotypy in rats, by administering perorally. Conditions: po. The class given is functional. Put shortly: as §3
The subject of data set [7] is Mus musculus. As to the kind of experiment: Inhibition of amphetamine-induced hypermobility in mice following p.o. administration. The class given is functional. Conditions: po. Summed up: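 Compounds were given orally to male mice (gum arabic suspension, 10 mL/kg, fasted) in groups of five. Amphetamine 4 mg/kg ip followed 30 min later. After another 10 min, motility was recorded for 15 min with a photocell actophotometer. ED50, by probit analysis, is the dose giving 50% reduction against controls.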

In data set [8] the test system is Rattus norvegicus. The data set is described as follows: Activity to evoke catalepsy in rats, by administering perorally at a dose 150 mg/kg. In kind it is functional. Conditions: route oral. Summed up:
as §1

Data set [9] relates to Mus musculus. As to the kind of experiment: Inhibition of spontaneous motor activity in mice, by administering perorally. The conditions noted are these: po. The class given is functional. Summed up:
as §2

For `Oc1nc(-c2ccc(-c3ccccc3)cc2)c(CCN2CCN(c3ccccc3)CC2)o1`, the inhibition in vivo – broadly, the change of the read-out against control, counted positive when it falls – at 10 mg/kg in [1] stood at 33%; in [4], 32%. The LD50 – broadly, the dose at which mortality reaches 50% – in [2] came out at 750 mg/kg. The percent of rats showing catalepsy at 20 mg/kg in data set [3] was determined as 0%. Testing at 20 mg/kg in [5] gave an inhibition in vivo of 0%.
With `CCn1c(-c2ccc(F)cc2)c(CCN2CCN(c3ccccc3)CC2)oc1=O`, the median lethal dose (LD50) in [2] came to 750 mg/kg. The ED50 (in general, the dose at which the effect has come halfway, by size or by number of responders) in data set [6] is 75 mg/kg; in [7], 17 mg/kg; in data set [9] it was 15.4 mg/kg. In addition, testing at 150 mg/kg in data set [8] gave an inhibition in vivo of 0%.
